Source: ChEMBL document CHEMBL1649516, “Pyrazolopyrimidinediones are selective agents for Helicobacter pylori that suppress growth through inhibition of glutamate racemase (MurI)” (2009)
Values after ≈ are worked out from the molar mass of the structure shown. Active and inactive are the calls of the source. The calls are words filed in the database; no cut-off is given here.

Legend:
[1] = test system: Helicobacter pylori; assay: Antibacterial activity against Helicobacter pylori SS1 by CLSI M100-S13 method; assay type: functional
Outline: (§1)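 MICs for H. pylori, C. coli and C. jejuni were determined by a previously described susceptibility method. Compounds were in DMSO at 2% final, and 2% DMSO served as the control.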

[2] = biological target: T1, Glutamate racemase (Helicobacter pylori (strain ATCC 700392 / 26695) (Campylobacterpylori)) (UniProt P56068); assay: Inhibition of MurI in flaA mutant Helicobacter pylori Hp80.2 overexpressing MurI gene assessed as microbial growth inhibition by CLSI M100-S13 method
T1 sequence (whole entry): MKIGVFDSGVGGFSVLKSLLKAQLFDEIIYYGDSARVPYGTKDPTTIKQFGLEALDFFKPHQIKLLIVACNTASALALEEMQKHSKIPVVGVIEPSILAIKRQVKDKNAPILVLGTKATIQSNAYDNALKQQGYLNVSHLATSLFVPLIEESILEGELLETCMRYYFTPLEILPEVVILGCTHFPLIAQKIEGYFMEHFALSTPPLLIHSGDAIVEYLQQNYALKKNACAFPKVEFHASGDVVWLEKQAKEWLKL
Outline: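 MIC against H. pylori Hp80.2, a strain built in the wild-type ARHp80 background by replacing flaA with a murI expression construct (pSM116) so that flaA-promoter-driven MurI is overexpressed, confirmed by PCR, sequencing and Western blot. The comparison strain is isogenic Hp80.1, which carries the empty construct. Compounds were dissolved in DMSO, 2% final, with 2% DMSO as control.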

[3] = test system: Helicobacter pylori; assay: Antibacterial activity against HefC-deficient Helicobacter pylori ARHp80 by CLSI M100-S13 method; assay type: functional; outline: as §1
[4] = test system: Escherichia coli; assay: Antibacterial activity against Escherichia coli by CLSI M100-S13 method; assay type: functional
Outline: (§2)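 Broth MICs were run per CLSI guidelines. Compounds were dissolved in DMSO at 2% final concentration, and 2% DMSO alone served as the control.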

[5] = test system: Staphylococcus aureus; assay: Antibacterial activity against Staphylococcus aureus by CLSI M100-S13 method; assay type: functional; outline: as §2
[6] = test system: Helicobacter pylori; assay: Antibacterial activity against Helicobacter pylori ARHp80 by CLSI M100-S13 method; assay type: functional; outline: as §1
[7] = test system: Haemophilus influenzae; assay: Antibacterial activity against Haemophilus influenzae ATCC 51907 by CLSI M100-S13 method; assay type: functional; outline: as §2
[8] = test system: Enterococcus faecium; assay: Antibacterial activity against Enterococcus faecium ATCC 19434 by CLSI M100-S13 method; assay type: functional; outline: as §2
[9] = test system: Moraxella catarrhalis; assay: Antibacterial activity against Moraxella catarrhalis ATCC 43617 by CLSI M100-S13 method; assay type: functional; outline: as §2
[10] = test system: Streptococcus pneumoniae; assay: Antibacterial activity against Streptococcus pneumoniae NCTC 7466 by CLSI M100-S13 method; assay type: functional; details: NCTC7466; outline: as §2
[11] = biological target: T1, Glutamate racemase (Helicobacter pylori (strain ATCC 700392 / 26695) (Campylobacterpylori)); assay: Inhibition of MurI in Helicobacter pylori assessed as morphological change at 2 times MIC by phase contrast microscopy
Outline: (§3)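 H. pylori was grown at 37°C in brucella broth with 5% fetal calf serum under microaerophilic gas (5% O2, 10% CO2, 85% N2), then examined for cell shape by phase-contrast microscopy.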

[12] = test system: Campylobacter coli; assay: Antibacterial activity against Campylobacter coli ATCC 33559 by CLSI M100-S13 method; assay type: functional; outline: as §1
[13] = test system: Clostridioides difficile; assay: Antibacterial activity against Clostridium difficile clinical isolate by CLSI M100-S13 method; assay type: functional
Outline: (§4)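 Anaerobic MICs run by CLSI broth microdilution guidelines for Bacteroides fragilis. Compounds were dissolved in DMSO at 2% final in all wells, and 2% DMSO served as the solvent control.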

[14] = test system: Prevotella melaninogenica; assay: Antibacterial activity against Prevotella melaninogenica clinical isolate by CLSI M100-S13 method; assay type: functional; outline: as §4
[15] = test system: Campylobacter jejuni; assay: Antibacterial activity against Campylobacter jejuni ATCC 33560 by CLSI M100-S13 method; assay type: functional; outline: as §1
[16] = test system: Fusobacterium mortiferum; assay: Antibacterial activity against Fusobacterium mortiferum clinical isolate by CLSI M100-S13 method; assay type: functional; outline: as §4
[17] = test system: Bacteroides thetaiotaomicron; assay: Antibacterial activity against Bacteroides thetaiotaomicron clinical isolate by CLSI M100-S13 method; assay type: functional; outline: as §4
[18] = test system: Fusobacterium necrophorum; assay: Antibacterial activity against Fusobacterium necrophorum clinical isolate by CLSI M100-S13 method; assay type: functional; outline: as §4
[19] = test system: Lactobacillus jensenii; assay: Antibacterial activity against Lactobacillus jensenii clinical isolate by CLSI M100-S13 method; assay type: functional
[20] = test system: Bacteroides fragilis; assay: Antibacterial activity against Bacteroides fragilis ATCC 25285 by CLSI M11-S13 broth microdilution method; assay type: functional; outline: as §4
[21] = test system: Helicobacter pylori; assay: Induction of morphological changes in Helicobacter pylori by phase contrast microscopy; assay type: functional, organism-based; outline: as §3

| SMILES | MIC [1] | MIC [2] | MIC [3] | MIC [4] | MIC [5] | MIC [6] | MIC [7] | MIC [8] | MIC [9] | MIC [10] | further results |
| --- | --- | --- | --- | --- | --- | --- | --- | --- | --- | --- | --- |
| C#CCn1c(=O)c2c(-c3cncn3C)n(Cc3ccnc4ccc(Cl)cc34)nc2n(CC2CC2)c1=O | 2 µg/mL (≈ 4 µM) | 8 µg/mL (≈ 16 µM) | 0.25 µg/mL (≈ 0.5 µM) | > 64 µg/mL | > 64 µg/mL | 1 µg/mL (≈ 2 µM) |  |  |  |  |  |
| CONC(=O)c1cc(-c2c3c(=O)n(C)c(=O)n(CC4CC4)c3nn2Cc2c[nH]c3ccc(C)cc23)n(C)c1 | 16 µg/mL (≈ 31 µM) |  | 0.25 µg/mL (≈ 0.485 µM) | > 64 µg/mL | > 64 µg/mL | 16 µg/mL (≈ 31 µM) | > 32 µg/mL | > 32 µg/mL | > 32 µg/mL | > 32 µg/mL |  |
| Cn1cc(C#N)cc1-c1c2c(=O)n(C)c(=O)n(CC3CC3)c2nn1Cc1ccnc2ccc(Cl)cc12 | 1 µg/mL (≈ 2 µM) | 4 µg/mL (≈ 8 µM) | 0.25 µg/mL (≈ 0.5 µM) | > 64 µg/mL | > 64 µg/mL | 0.5 µg/mL (≈ 1 µM) |  |  |  |  | Activity [11]: Non-toxic; MIC [12]: > 64 µg/mL; MIC [13]: > 64 µg/mL; MIC [14]: > 64 µg/mL; MIC [15]: > 64 µg/mL; MIC [16]: > 64 µg/mL; MIC [17]: > 64 µg/mL; MIC [18]: > 64 µg/mL; MIC [19]: > 64 µg/mL; MIC [20]: > 64 µg/mL |
| Cn1cc([S+](C)[O-])cc1-c1c2c(=O)n(C)c(=O)n(CC3CC3)c2nn1Cc1ccnc2ccc(Cl)cc12 (configuration not stated) | 16 µg/mL (≈ 29.8 µM) | 16 µg/mL (≈ 29.8 µM) | 0.25 µg/mL (≈ 0.466 µM) | > 64 µg/mL | > 64 µg/mL | 8 µg/mL (≈ 14.9 µM) | > 64 µg/mL | > 64 µg/mL | > 64 µg/mL | > 64 µg/mL |  |
| CN(C)[C@@H]1C(O)=C(C(N)=O)C(=O)[C@@]2(O)C(O)=C3C(=O)c4c(O)cccc4[C@@](C)(O)[C@H]3C[C@@H]12 [TETRACYCLINE] | 0.25 µg/mL (≈ 0.563 µM) | 0.13 µg/mL (≈ 0.293 µM) | 0.015 µg/mL (≈ 0.0338 µM) |  |  | 0.13 µg/mL (≈ 0.293 µM) |  |  |  |  | Activity [21]: Active |
| CC(C)Cn1c(=O)n(C)c(=O)c2c(-c3ccncc3)n(Cc3cccc4ccccc34)nc21 | 4 µg/mL (≈ 9.1 µM) | 8 µg/mL (≈ 18.2 µM) | 1 µg/mL (≈ 2.28 µM) | > 64 µg/mL | > 64 µg/mL | 4 µg/mL (≈ 9.1 µM) | > 64 µg/mL | > 64 µg/mL | > 64 µg/mL | > 64 µg/mL |  |
| C#CCn1c(=O)c2c(-c3cc(C#N)cn3C)n(Cc3cc(C#N)nc4ccc(Cl)cc34)nc2n(CC2CC2)c1=O | 2 µg/mL (≈ 3.64 µM) | > 64 µg/mL | 0.5 µg/mL (≈ 0.911 µM) | > 64 µg/mL | > 64 µg/mL | 1 µg/mL (≈ 1.82 µM) |  |  |  |  |  |
